Measured values as given in ChEMBL document CHEMBL1255566, “Rigid analogues of the α2-adrenergic blocker atipamezole: small changes, big consequences” (J Med Chem, 2010).

Columns and labels:
Mus musculus [1] = assay: Ratio of ED50 for santihypothermic activity in po dosed NMRI mouse to ED50 for antihypothermic activity in ip dosed NMRI mouse; assay type: functional
In short: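 Guanabenz-induced hypothermia in mice, five animals per dose. ED50 (the dose inhibiting hypothermia in 50% of guanabenz-treated animals) was obtained after oral gavage and after intraperitoneal injection, and the ratio po/ip was then calculated.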

Mus musculus [2] = assay: Antihypothermic activity in ip dosed NMRI mouse assessed as inhibition of guanabenz-induced hypothermia administered 5 mins before guanabenz challenge measured after 25 mins; assay type: functional
In short: (§1)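 Mice got the compound by intraperitoneal injection or oral gavage before guanabenz challenge, and reversal of guanabenz-induced hypothermia was scored. Five animals were tested per dose. ED50 is the dose giving an inhibitory effect in 50% of guanabenz-treated animals, with 95% confidence limits.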

[3] = target: T1, Alpha-1B adrenergic receptor (Homo sapiens, UniProt P35368); assay: Displacement of [3H]-prazosin from human adrenergic alpha-1b receptor expressed in CHO cells after 120 mins by liquid scintillation counting; assay type: cell-based
T1 sequence (P35368 whole entry): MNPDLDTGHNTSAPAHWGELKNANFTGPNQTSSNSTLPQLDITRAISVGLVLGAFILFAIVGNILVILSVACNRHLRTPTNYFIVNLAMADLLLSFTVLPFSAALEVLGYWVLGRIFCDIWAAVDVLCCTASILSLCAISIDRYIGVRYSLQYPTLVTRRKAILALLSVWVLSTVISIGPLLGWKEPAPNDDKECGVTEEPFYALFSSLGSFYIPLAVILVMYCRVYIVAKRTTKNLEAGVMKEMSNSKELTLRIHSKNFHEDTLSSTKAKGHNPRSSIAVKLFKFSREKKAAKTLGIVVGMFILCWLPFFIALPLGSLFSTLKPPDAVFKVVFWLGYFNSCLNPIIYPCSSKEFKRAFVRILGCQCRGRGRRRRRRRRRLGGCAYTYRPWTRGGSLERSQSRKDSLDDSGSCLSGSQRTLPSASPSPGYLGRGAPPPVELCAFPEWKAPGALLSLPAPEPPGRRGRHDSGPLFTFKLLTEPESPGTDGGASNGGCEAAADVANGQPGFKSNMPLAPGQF
In short: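 Competition binding at human α1b receptors stably expressed in CHO cells. Affinity values are means ± SEM of at least two experiments, each in duplicate.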

Mus musculus [4] = assay: Antihypothermic activity in po dosed NMRI mouse assessed as inhibition of guanabenz-induced hypothermia administered 35 mins before guanabenz challenge measured after 25 mins; assay type: functional; in short: as §1
[5] = target: T2, Alpha-2A adrenergic receptor (Homo sapiens, UniProt P08913); assay: Displacement of [3H]-RX821002 from human adrenergic alpha2A receptor expressed in rat C6 cells after 120 mins by liquid scintillation counting; assay type: cell-based
T2 sequence (P08913 whole entry): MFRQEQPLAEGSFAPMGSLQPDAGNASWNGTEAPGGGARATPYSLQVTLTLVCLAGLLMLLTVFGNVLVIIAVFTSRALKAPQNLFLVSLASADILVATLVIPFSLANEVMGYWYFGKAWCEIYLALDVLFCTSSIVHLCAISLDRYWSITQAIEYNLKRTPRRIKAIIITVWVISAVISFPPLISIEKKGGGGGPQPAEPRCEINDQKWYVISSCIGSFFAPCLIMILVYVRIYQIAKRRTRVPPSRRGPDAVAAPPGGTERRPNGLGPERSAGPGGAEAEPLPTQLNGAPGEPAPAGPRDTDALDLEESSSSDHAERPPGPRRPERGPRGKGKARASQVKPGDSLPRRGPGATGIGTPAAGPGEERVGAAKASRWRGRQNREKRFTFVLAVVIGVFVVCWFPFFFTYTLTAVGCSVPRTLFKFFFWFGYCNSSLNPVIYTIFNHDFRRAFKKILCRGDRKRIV
In short: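 Competition binding at human α2A receptors expressed in C6 glial cells. Affinity values are means ± SEM of at least two experiments, each in duplicate.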

[6] = target: T3, Alpha-2C adrenergic receptor (Homo sapiens, UniProt P18825); assay: Displacement of [3H]-RX821002 from human adrenergic Alpha-2C receptor expressed in rat C6 cells after 120 mins by liquid scintillation counting; assay type: cell-based
T3 sequence (P18825 whole entry): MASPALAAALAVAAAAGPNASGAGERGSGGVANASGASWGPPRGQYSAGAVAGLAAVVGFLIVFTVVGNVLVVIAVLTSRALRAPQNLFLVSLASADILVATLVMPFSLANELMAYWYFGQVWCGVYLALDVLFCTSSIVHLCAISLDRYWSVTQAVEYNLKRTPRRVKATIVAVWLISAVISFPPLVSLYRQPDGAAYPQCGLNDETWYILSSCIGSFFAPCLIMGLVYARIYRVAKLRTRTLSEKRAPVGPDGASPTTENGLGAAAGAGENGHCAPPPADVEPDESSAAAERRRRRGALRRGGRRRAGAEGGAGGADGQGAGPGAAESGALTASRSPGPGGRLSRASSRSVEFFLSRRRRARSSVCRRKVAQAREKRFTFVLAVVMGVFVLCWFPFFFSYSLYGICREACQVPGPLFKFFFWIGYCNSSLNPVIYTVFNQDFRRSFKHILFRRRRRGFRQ

[7] = target: T4, Alpha-2B adrenergic receptor (Homo sapiens, UniProt P18089); assay: Displacement of [3H]-RX821002 from human adrenergic alpha2B receptor expressed in rat C6 cells after 120 mins by liquid scintillation counting; assay type: cell-based
T4 sequence (P18089 whole entry): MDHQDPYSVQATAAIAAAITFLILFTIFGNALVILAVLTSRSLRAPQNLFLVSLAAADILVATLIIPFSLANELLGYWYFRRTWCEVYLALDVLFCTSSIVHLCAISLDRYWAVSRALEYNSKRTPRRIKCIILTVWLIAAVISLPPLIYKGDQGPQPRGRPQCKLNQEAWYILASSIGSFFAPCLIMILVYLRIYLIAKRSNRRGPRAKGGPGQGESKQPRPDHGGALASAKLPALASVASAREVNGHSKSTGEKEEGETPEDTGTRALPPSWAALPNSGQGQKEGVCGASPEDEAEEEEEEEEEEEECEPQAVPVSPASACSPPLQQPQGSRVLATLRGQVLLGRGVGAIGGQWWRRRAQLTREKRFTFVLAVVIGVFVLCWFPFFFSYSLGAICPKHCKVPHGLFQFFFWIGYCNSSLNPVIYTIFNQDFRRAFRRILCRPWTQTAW

[8] = target: T5, Alpha-2A adrenergic receptor (Homo sapiens) (UniProt P08913); assay: Antagonist activity at human adrenergic alpha2A receptor expressed in CHO cells assessed as inhibition of adrenaline-induced [35S]GTPgammaS binding after 30 mins by scintillation counting; assay type: functional, cell-based
T5 sequence (whole entry): T2 sequence (P08913 whole entry)
In short: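 Inhibition of adrenaline-stimulated [35S]GTPγS binding in CHO cells expressing human α2A receptors. Compounds were also run alone to check for any stimulation of [35S]GTPγS binding. Antagonist potency is reported as pKB, taken as the potency that inhibits 50% of adrenaline-induced binding.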

[9] = Mus musculus, NMRI, ip, read-out: ED50
[10] = Mus musculus, NMRI, po, read-out: ED50

Structure (SMILES)	Ki [3] [nM]	Ki [5] [nM]	Ki [6] [nM]	Ki [7] [nM]	pKb [8]	Ratio ED50 (Mus musculus [1])	ED50 (Mus musculus [2]; [9]) [mg/kg]	ED50 (Mus musculus [4]; [10]) [mg/kg]	ED50 (Mus musculus [2]) [mg/kg]	ED50 (Mus musculus [4]) [mg/kg]
CC[C@H]1[C@@H]2c3ccccc3C[C@]12c1c[nH]cn1	16.6	0.138	0.17	0.182						
CO[C@@H]1c2ccccc2[C@H]2C[C@]21c1c[nH]cn1 (relative stereo)					6.9					
CCCO[C@H]1c2ccccc2[C@H]2C[C@]21c1c[nH]cn1 (relative stereo)					8.16	0.4	0.29	0.12		
CCO[C@H]1c2ccccc2[C@H]2C[C@]21c1c[nH]cn1 (relative stereo)	39.8	3.31	10.2	9.77	8.36	0.2	0.16	0.03		
C[C@H]1c2ccccc2[C@H]2C[C@]21c1c[nH]cn1 (relative stereo)					9.54	1.5	0.006	0.009		
CO[C@H]1c2ccccc2[C@H]2C[C@]21c1c[nH]cn1 (stereo in doubt; (+)-3) [listing 1 of 2 here]	63.1	0.562	1.95	2.82		2.3			0.03	0.07
CO[C@@H]1c2ccccc2[C@H]2C[C@]21c1cnc[nH]1 (relative stereo)	912	11.7	66.1	24						
CO[C@H]1c2ccccc2[C@H]2C[C@]21c1c[nH]cn1 (stereo in doubt; (-)-3) [listing 1 of 2 here]	1780	55	195	145						
CO[C@H]1c2ccccc2[C@H]2C[C@]21c1c[nH]cn1 (relative stereo) [listing 1 of 2 here]					8.28					
CCCO[C@H]1c2ccccc2[C@H]2C[C@]21c1cnc[nH]1 (relative stereo)	11.5	3.98	1.55	6.46						
c1ccc2c(c1)C[C@]1(c3c[nH]cn3)C[C@H]21 (stereo in doubt; (-)-1) [listing 2 of 2 here]					10.2					
CO[C@H]1c2ccccc2[C@H]2C[C@]21c1c[nH]cn1 (stereo in doubt; (+)-3) [listing 2 of 2 here]					8.54					
CO[C@H]1c2ccccc2[C@H]2C[C@]21c1c[nH]cn1 (relative stereo) [listing 2 of 2 here]	102	1.74	5.75	7.76		3.1			0.09	0.28
CO[C@H]1c2ccccc2[C@H]2C[C@]21c1c[nH]cn1 (stereo in doubt; (-)-3) [listing 2 of 2 here]					6.44					

The next lines start with results.

Ki [3] [nM]	Ki [5] [nM]	Ki [6] [nM]	Ki [7] [nM]	pKb [8]	Structure (SMILES)	Ratio ED50 (Mus musculus [1])	ED50 (Mus musculus [2]; [9]) [mg/kg]	ED50 (Mus musculus [4]; [10]) [mg/kg]	ED50 (Mus musculus [2]) [mg/kg]	ED50 (Mus musculus [4]) [mg/kg]
178	1.07	1.17	1.15	8.97	CC1(C)C2c3ccccc3C[C@@]21c1c[nH]cn1 (single isomer, unassigned)	6.7	0.07	0.47		
6.17	0.219	0.537	0.692		C[C@H]1c2ccccc2[C@H]2C[C@]21c1cnc[nH]1 (relative stereo)					
				9.05	c1ccc2c(c1)[C@H]1C[C@@]1(c1c[nH]cn1)C21CC1 (stereo in doubt; 10) [listing 1 of 2 here]					
3.55	0.407	0.437	0.347	9.24	CCC[C@H]1[C@@H]2c3ccccc3C[C@]12c1c[nH]cn1	3.3	0.1	0.33		
				7.75	c1ccc2c(c1)[C@H]1C[C@@]1(c1c[nH]cn1)C21CC1 (stereo in doubt; (-)-10) [listing 1 of 2 here]					
1.05	0.0282	0.129	0.11		c1ccc2c(c1)C[C@]1(c3c[nH]cn3)C[C@H]21 (stereo in doubt; (-)-1) [listing 1 of 2 here]	5			0.008	0.04
18.2	0.331	2.14	1.91		c1ccc2c(c1)[C@H]1C[C@@]1(c1c[nH]cn1)C21CC1 (stereo in doubt; (+)-10) [listing 1 of 2 here]	2.8			0.08	0.22
14.8	0.603	2.69	3.72		c1ccc2c(c1)[C@H]1C[C@@]1(c1c[nH]cn1)C21CC1 (stereo in doubt; 10) [listing 2 of 2 here]	3.7			0.06	
97.7	3.89	20.4	6.76		c1ccc2c(c1)[C@H]1C[C@@]1(c1c[nH]cn1)C21CC1 (stereo in doubt; (-)-10) [listing 2 of 2 here]	10.4			0.18	1.87
1950	1.86	4.17	2.24		CCC1(c2cnc[nH]2)Cc2ccccc2C1 [ATIPAMEZOLE]					
1.32	0.0692	0.178	0.115		c1ccc2c(c1)C[C@]1(c3c[nH]cn3)C[C@H]21 (stereo in doubt; 1) [listing 1 of 2 here]	4			0.03	0.12
316	45.7	89.1	11.7	6.88	CC(C)O[C@H]1c2ccccc2[C@H]2C[C@]21c1c[nH]cn1 (relative stereo)					
				9.78	c1ccc2c(c1)C[C@]1(c3c[nH]cn3)C[C@H]21 (stereo in doubt; 1) [listing 2 of 2 here]					
				8.88	c1ccc2c(c1)[C@H]1C[C@@]1(c1c[nH]cn1)C21CC1 (stereo in doubt; (+)-10) [listing 2 of 2 here]					
